Assay results reported in ChEMBL document CHEMBL5625173, “Antimycobacterial pyridine carboxamides: From design to in vivo activity” (Eur J Med Chem, 2023).
pIC50: −log10 of the molar value. ≈ marks a conversion by molar mass, not a printed value.

Tests used:
[1] = system: Mycobacterium tuberculosis; test: Antimycobacterial activity against Mycobacterium tuberculosis H37Rv by alamar blue staining based microplate analysis; format: functional
Outline: (§1)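 Microplate Alamar Blue assay. MIC values read at pH 6.6 (neutral). One acidic-pH test at pH 5.6 is footnoted separately.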

[2] = system: Mycobacterium tuberculosis; test: Antimycobacterial activity against Mycobacterium tuberculosis H37Ra by alamar blue staining based microplate analysis; format: functional; outline: as §1
[3] = system: Mycobacterium kansasii; test: Antimycobacterial activity against Mycobacterium kansasii by alamar blue staining based microplate analysis; format: functional
Outline: (§2)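 Microplate Alamar Blue assay, one of six mycobacterial strains tested (Mtb H37Rv, Mtb H37Ra, M. kansasii, M. avium, M. smegmatis, M. aurum); value reported as MIC.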

[4] = system: Mycobacterium avium; test: Antimycobacterial activity against Mycobacterium avium by alamar blue staining based microplate analysis; format: functional; outline: as §1
[5] = system: Mycolicibacterium smegmatis; test: Antimycobacterial activity against Mycobacterium smegmatis by alamar blue staining based microplate analysis; format: functional; outline: as §2
[6] = system: Mycolicibacterium aurum; test: Antimycobacterial activity against Mycobacterium aurum by alamar blue staining based microplate analysis; format: functional; outline: as §2
[7] = Cytotoxicity against human HepG2 cells assessed as inhibition of cell viability; format: toxicity, cell-based
[8] = Selectivity index, ratio of IC50 for cytotoxicity against human HepG2 cells to MIC for antimycobacterial activity against Mycobacterium tuberculosis H37Rv; format: toxicity, cell-based; settings: read-out: Selectivity Index
[9] = system: Mycobacterium tuberculosis; test: Antimycobacterial activity against Mycobacterium tuberculosis IZAK by alamar blue staining based microplate analysis; format: functional
[10] = system: Mycobacterium tuberculosis; test: Antimycobacterial activity against Mycobacterium tuberculosis MAT1 by alamar blue staining based microplate analysis; format: functional
[11] = Metabolic stability in human liver microsomes assessed as half life at 3 uM incubated for 45 mins by HPLC-MS analysis; format: ADME, Microsome
Outline: (§3)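 Ammonium salt or lactone, 3 μM, incubated with human liver microsomes at physiological pH; reactions stopped at 0, 5, 15, 30 and 45 min and analysed by HPLC-MS; k, t1/2 and intrinsic clearance calculated from the HPLC-MS records.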

[12] = Metabolic stability in human liver microsomes assessed as intrinsic clearance at 3 uM incubated for 45 mins by HPLC analysis; format: ADME, Microsome; settings: read-out: CLH; outline: as §3
[13] = Drug metabolism in human liver microsomes assessed as M1 metabolite formation at 90 uM incubated for 3 hrs; format: ADME, Microsome
Outline: (§4)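 Phase I metabolite identification: ammonium salt of the compound (for solubility) or its lactone, 90 μM, incubated with human liver microsomes for 3 h; metabolites detected by HPLC-MS, positive ion mode, by m/z.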

[14] = Drug metabolism in human liver microsomes assessed as M2 metabolite formation at 90 uM incubated for 3 hrs; format: ADME, Microsome; outline: as §4

Cc1cc(C(=O)Nc2cnccn2)ccn1
MIC [1]: > 100 µg/mL
MIC [2]: ≥ 250 µg/mL
MIC [3]: > 100 µg/mL
MIC [4]: > 100 µg/mL
MIC [5]: ≥ 250 µg/mL
MIC [6]: ≥ 250 µg/mL
pIC50 [7]: < 3.00

O=C(Nc1ccc(C(=O)O)c(O)c1)c1ccncc1
MIC [1]: 3.13 µg/mL (≈ 12.1 µM)
MIC [2]: ≥ 125 µg/mL
MIC [3]: 50 µg/mL (≈ 194 µM)
MIC [4]: 100 µg/mL (≈ 387 µM)
MIC [5]: ≥ 125 µg/mL
MIC [6]: ≥ 125 µg/mL
pIC50 [7]: < 3.00
selectivity ratio [8]: 82.5

O=C(Nc1cnccn1)c1ccc(C(F)(F)F)cn1
MIC [1]: 50 µg/mL (≈ 186 µM)
MIC [2]: ≥ 500 µg/mL
MIC [3]: 6.25 µg/mL (≈ 23.3 µM)
MIC [4]: > 100 µg/mL
MIC [5]: ≥ 500 µg/mL
MIC [6]: ≥ 500 µg/mL
pIC50 [7]: < 3.84

NC(=O)c1cnccn1 [PYRAZINAMIDE]
MIC [1]: > 100 µg/mL
MIC [2]: ≥ 500 µg/mL
MIC [3]: > 100 µg/mL
MIC [4]: > 100 µg/mL
MIC [5]: ≥ 500 µg/mL
MIC [6]: ≥ 500 µg/mL
pIC50 [7]: < 3.00

Nc1cncc(Cl)n1
MIC [1]: > 100 µg/mL
MIC [2]: ≥ 500 µg/mL
MIC [3]: > 100 µg/mL
MIC [4]: > 100 µg/mL
MIC [5]: ≥ 500 µg/mL
MIC [6]: ≥ 500 µg/mL
pIC50 [7]: < 3.00

Cc1cc(C(=O)Nc2ccc(C(=O)O)c(O)c2)ccn1
MIC [1]: 12.5 µg/mL (≈ 45.9 µM)
MIC [2]: ≥ 125 µg/mL
MIC [3]: > 100 µg/mL
MIC [4]: > 100 µg/mL
MIC [5]: ≥ 125 µg/mL
MIC [6]: ≥ 125 µg/mL
pIC50 [7]: < 3.00
selectivity ratio [8]: 21.8

O=C(Nc1cnccn1)c1ccc(Cl)nc1
MIC [1]: > 100 µg/mL
MIC [2]: ≥ 250 µg/mL
MIC [3]: > 100 µg/mL
MIC [4]: > 100 µg/mL
MIC [5]: ≥ 250 µg/mL
MIC [6]: ≥ 250 µg/mL
pIC50 [7]: < 3.00

O=C(O)c1ccc(NC(=O)c2ccccn2)cc1
MIC [1]: > 100 µg/mL
MIC [2]: 125 µg/mL (≈ 516 µM)
MIC [3]: > 100 µg/mL
MIC [4]: > 100 µg/mL
MIC [5]: ≥ 500 µg/mL
MIC [6]: 250 µg/mL (≈ 1030 µM)
pIC50 [7]: < 3.60

Nc1cnccn1
MIC [1]: > 100 µg/mL
MIC [2]: ≥ 500 µg/mL
MIC [3]: > 100 µg/mL
MIC [4]: > 100 µg/mL
MIC [5]: ≥ 500 µg/mL
MIC [6]: ≥ 500 µg/mL
pIC50 [7]: < 3.00

O=C(Nc1cnccn1)c1ccc2ccccc2n1
MIC [1]: > 100 µg/mL
MIC [2]: ≥ 125 µg/mL
MIC [3]: > 100 µg/mL
MIC [4]: > 100 µg/mL
MIC [5]: ≥ 125 µg/mL
MIC [6]: ≥ 125 µg/mL
pIC50 [7]: < 4.00

CO[C@H]1/C=C/O[C@@]2(C)Oc3c(C)c(O)c4c(O)c(c(/C=N/N5CCN(C)CC5)c(O)c4c3C2=O)NC(=O)/C(C)=C\C=C\[C@H](C)[C@H](O)[C@@H](C)[C@@H](O)[C@@H](C)[C@H](OC(C)=O)[C@@H]1C [RIFAMPIN]
MIC [2]: 0.003 µg/mL (≈ 0.00365 µM)
MIC [5]: 12.5 µg/mL (≈ 15.2 µM)
MIC [6]: 0.198 µg/mL (≈ 0.241 µM)
pIC50 [7]: < 3.30

O=C(Nc1ccc(C(=O)O)c(O)c1)c1ccc2ccccc2n1
MIC [1]: 1.56 µg/mL (≈ 5.06 µM)
MIC [2]: 31.2 µg/mL (≈ 101 µM)
MIC [3]: 100 µg/mL (≈ 324 µM)
MIC [4]: 100 µg/mL (≈ 324 µM)
MIC [5]: 31.2 µg/mL (≈ 101 µM)
MIC [6]: 15.6 µg/mL (≈ 50.7 µM)
pIC50 [7]: < 3.00
selectivity ratio [8]: 198
MIC [9]: 6.25 µg/mL (≈ 20.3 µM)
MIC [10]: 12.5 µg/mL (≈ 40.5 µM)
half-life at 3 µM [11]: 10.5 h
microsomal CLint at 3 µM [12]: 2.2 µL/min/mg
Drug metabolism [13]: Metabolite_Detected
Drug metabolism [14]: Metabolite_Detected

Cc1cc(C(=O)Nc2cnccn2)cc(Cl)n1
MIC [1]: > 100 µg/mL
MIC [2]: ≥ 500 µg/mL
MIC [3]: > 100 µg/mL
MIC [4]: > 100 µg/mL
MIC [5]: ≥ 500 µg/mL
MIC [6]: ≥ 500 µg/mL
pIC50 [7]: < 3.60

O=C(Nc1ccc(C(=O)O)c(O)c1)c1cccc(Cl)n1
MIC [1]: 3.13 µg/mL (≈ 10.7 µM)
MIC [2]: 125 µg/mL (≈ 427 µM)
MIC [3]: > 100 µg/mL
MIC [4]: 100 µg/mL (≈ 342 µM)
MIC [5]: 125 µg/mL (≈ 427 µM)
MIC [6]: 125 µg/mL (≈ 427 µM)
pIC50 [7]: < 3.00
selectivity ratio [8]: 93.5

COc1ccnc(C(=O)Nc2ccc(C(=O)O)c(O)c2)c1
MIC [1]: 1.56 µg/mL (≈ 5.41 µM)
MIC [2]: 31.2 µg/mL (≈ 108 µM)
MIC [3]: > 100 µg/mL
MIC [4]: > 100 µg/mL
MIC [5]: 125 µg/mL (≈ 434 µM)
MIC [6]: 62.5 µg/mL (≈ 217 µM)
pIC50 [7]: < 3.00
selectivity ratio [8]: 185

COc1ccnc(C(=O)Nc2cnccn2)c1
MIC [1]: > 100 µg/mL
MIC [2]: ≥ 250 µg/mL
MIC [3]: 50 µg/mL (≈ 217 µM)
MIC [4]: > 100 µg/mL
MIC [5]: ≥ 250 µg/mL
MIC [6]: ≥ 250 µg/mL
pIC50 [7]: < 3.60

O=C(Nc1cnccn1)c1ccncc1
MIC [1]: > 100 µg/mL
MIC [2]: ≥ 500 µg/mL
MIC [3]: > 100 µg/mL
MIC [4]: > 100 µg/mL
MIC [5]: ≥ 500 µg/mL
MIC [6]: ≥ 500 µg/mL
pIC50 [7]: < 3.00
